Assay results from different studies.
Each line is one published result; the experiments were not run side by side.
A disintegrin and metalloproteinase with thrombospondin motifs 7: A disintegrin and metalloproteinase with thrombospondin motifs 7 (Homo sapiens, UniProt Q9UKP4)
HDAC5: Histone deacetylase 5 (HDAC5, Homo sapiens, UniProt Q9UQL6)
PDE1C: Dual specificity calcium/calmodulin-dependent 3',5'-cyclic nucleotide phosphodiesterase 1C (PDE1C, Homo sapiens, UniProt Q14123)
F11: Coagulation factor XI (F11, Homo sapiens, UniProt P03951)

Cn1nccc1[C@]1(CNC(=O)c2ccc(Cl)c(F)c2-c2ccc(C(F)(F)F)cc2)NC(=O)NC1=O
IC50 (A disintegrin and metalloproteinase with thrombospondin motifs 7; enzyme activity, inhibitor, FRET): 3.2 nM

COc1ccc(C[C@H]2COC(=O)[C@@H]2Cc2ccc(OCC(=O)Nc3ccc(C(=O)Nc4ccccc4N)cc3)c(OC)c2)cc1OC
IC50 (HDAC5; enzyme activity, inhibitor): > 10000 nM

O=C(NO)c1cncc(OS(=O)(=O)Oc2ccc(-n3ccnc3)cc2)c1
IC50 (HDAC5; enzyme activity, inhibitor, fluorescence): 3560 nM

Cc1cc2c(c(=O)[nH]1)C(=O)O/C2=C\c1ccc(F)cc1OC(C)C
IC50 (PDE1C; enzyme activity, inhibitor, radiometric): 709 nM

O=C(NO)c1cncc(OS(=O)(=O)Oc2ccc3ccccc3c2)c1
IC50 (HDAC5; enzyme activity, inhibitor, fluorescence): 8200 nM

CCCC(=O)NCCCN1CCc2c([nH]c3ccc(Cl)cc23)C1
IC50 (Sodium-dependent dopamine transporter (SLC6A3, Homo sapiens, UniProt Q01959, F155Y); transporter uptake, inhibitor): 18200 nM

O=c1oc(-c2cccnc2)nc2ccccc12
IC50 (F11; enzyme activity, inhibitor, absorbance; pH 7.4): > 50000 nM

Cc1cc2c(c(=O)[nH]1)C(=O)O/C2=C\c1ccccc1OCC1CC1
IC50 (PDE1C; enzyme activity, inhibitor, radiometric): 190 nM

O=c1oc(-c2ccco2)nc2ccccc12
IC50 (F11; enzyme activity, inhibitor, absorbance; pH 7.4): > 50000 nM

Cn1nccc1[C@]1(CNC(=O)c2ccccc2-c2ccc(C(F)(F)F)cc2)NC(=O)NC1=O
IC50 (A disintegrin and metalloproteinase with thrombospondin motifs 7; enzyme activity, inhibitor, FRET): 12 nM

CCOc1ccccc1/C=C1\OC(=O)c2c1cc(C)[nH]c2=O
IC50 (PDE1C; enzyme activity, inhibitor, radiometric): 147 nM

O=C1NC(=O)[C@](CNC(=O)c2cnn(-c3ccc(F)cc3)n2)(C2CC2)N1
IC50 (A disintegrin and metalloproteinase with thrombospondin motifs 7; enzyme activity, inhibitor, FRET): 25.6 nM

O=C(/C=C/c1ccc(O)c2oc(-c3ccc(O)c(O)c3)cc12)O[C@H](Cc1ccc(O)c(O)c1)C(=O)O
IC50 (YTH domain-containing family protein 2 (YTHDF2, Homo sapiens, UniProt Q9Y5A9); ligand displacement, FP): 6000 nM

Cc1cc2c(c(=O)[nH]1)C(=O)O/C2=C\c1cc(F)ccc1OCCN1CCOCC1
IC50 (PDE1C; enzyme activity, inhibitor, radiometric): 31 nM

Cn1nccc1[C@]1(CNC(=O)c2ccc(C(F)(F)F)c(F)c2-c2ccc(C(F)(F)F)cc2)NC(=O)NC1=O
IC50 (A disintegrin and metalloproteinase with thrombospondin motifs 7; enzyme activity, inhibitor, FRET): 9.5 nM
